Hck-Nef inh = inhibitors of human Hck kinase activated by Nef. inhibition, % at 20 µM. AID 463187. actives 0.68% (n = 220,000). Recombinant Hck-YEEI plus Nef, Z-Lyte FRET kinase assay;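 active means Hck-Nef kinase inhibition above about 50%, limit read from the data; inactive means inhibition below that limit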;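 further: 0% = DMSO with Hck plus Nef and 100% = Hck alone without Nef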
Target sequence (P08631 whole entry, looked up): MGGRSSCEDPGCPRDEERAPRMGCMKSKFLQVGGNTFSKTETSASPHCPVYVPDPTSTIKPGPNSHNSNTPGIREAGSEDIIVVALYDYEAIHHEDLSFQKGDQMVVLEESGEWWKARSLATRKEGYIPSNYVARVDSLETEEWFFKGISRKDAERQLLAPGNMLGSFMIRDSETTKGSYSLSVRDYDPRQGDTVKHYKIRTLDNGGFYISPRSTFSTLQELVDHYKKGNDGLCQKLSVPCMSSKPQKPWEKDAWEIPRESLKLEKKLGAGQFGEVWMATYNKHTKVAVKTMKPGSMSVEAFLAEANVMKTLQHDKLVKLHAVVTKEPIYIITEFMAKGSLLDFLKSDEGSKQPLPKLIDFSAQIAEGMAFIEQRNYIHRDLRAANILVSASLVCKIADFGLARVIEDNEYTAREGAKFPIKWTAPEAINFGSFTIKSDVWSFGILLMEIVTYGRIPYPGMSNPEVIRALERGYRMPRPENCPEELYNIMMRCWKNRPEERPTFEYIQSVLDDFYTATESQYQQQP
14-3-3 Bad PPI = disrupts binding of bovine 14-3-3 zeta to phospho-Bad peptide | P63103 | TR-FRET 14-3-3zeta/Dy647-pBad peptide displacement, 1 h | inhibition, % at 21.7 µM | actives 0.71% (n = 220,000) | AID 781;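 active means inhibition above about 70%, limit read from the data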;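 further: 0% = full 14-3-3 plus peptide FRET controls and 100% = background without 14-3-3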
Mcl1-Noxa inh = disrupts binding of human Mcl-1 to Noxa peptide; Q07820; TR-FRET Mcl-1/Noxa peptide binding, 2 h; inhibition, % at 21.7 µM; actives 1.5% (n = 220,000);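 active means compounds that cut the protein-peptide binding signal by more than 50% relative to plate controls in a single-dose test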;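 further: His-tagged Mcl-1 with rhodamine Noxa BH3 peptide and terbium anti-His antibody; 0% = Mcl-1 plus Noxa peptide wells and 100% = peptide-only wells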
Mcl1-Bid inh = disrupts binding of human Mcl-1 to Bid peptide. Q07820. TR-FRET Mcl-1/Bid-Dy647 peptide binding, 1536-well. inhibition, % at 21.7 µM. actives 0.97% (n = 220,000). AID 1021;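 active means compounds that cut the binding signal by more than half at the single screening dose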;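 further: His-tagged Mcl-1 with europium anti-His antibody binding Bid BH3 peptide; 0% = Mcl-1 plus peptide wells and 100% = peptide-only wells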
Bim-Mcl-1 = inhibitors of Bim-Mcl-1 interaction, human; Q07820; Bead-based flow cytometry, Bim peptide-Mcl-1 binding; inhibition, % at 10 µM; actives 0.1% (n = 190,000); in the data active means inhibition above about 40%;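 further: 0% = no compound tracer wells and 100% = peptide blocker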
Biofilm kill mix = mixture kills Candida albicans biofilm cells; C. albicans biofilm persisters + clotrimazole, fluorescence viability; primary screen in compound mixtures of four per well; inhibition, % at 7.6 µM; actives 0.02% (n = 120,000); AID 1242;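 active means inhibition above 30.3% in the primary screen of four-compound pools, then above 30% when the compound was retested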;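 further: compounds exposed to preformed 24 h biofilms for 48 h; 0% = untreated biofilm control and 100% = clotrimazole plus chlorhexidine kill blank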
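Assay system: C. albicans biofilms / Medium: RPMI/MOPS medium, pH 7.0 / Schedule: biofilm formation 24 h, compound exposure 48 h, 37 °C / Measured by: Alamar Blue fluorescence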
The depositor's hits bear a star; . = no result shown. The list is not random: actives were taken first. Their share in the collection is about 3.2%.

SMILES	Hck-Nef inh	14-3-3 Bad PPI	Mcl1-Noxa inh	Mcl1-Bid inh	Bim-Mcl-1	Biofilm kill mix
N#Cc1nc(COc2ccc(Cl)cc2)oc1NCc1ccc2c(c1)OCO2	1.5	5.7	-4.5	-16.5	0.0	.
CC(C)C(O)(C#CCN1CCCCC1)c1ccccc1 (stereo not drawn)	1.6	80.3*	31.4	18.1	-2.0	.
O=C(O)CC(NNC(=O)c1ccccc1)C(=O)Nc1ccc([N+](=O)[O-])cc1 (stereo not drawn)	32.0	-5.6	-1.0	-37.2	.	10.2
Cc1nc(-c2ccccc2)cn(O)c1=O	20.2	71.9*	12.3	42.8	-2.0	31.1
COc1cc(C(=O)Nc2cccc(-c3nnc(-c4ccco4)o3)c2)ccc1OC(C)=O	-6.5	-7.5	20.2	-12.7	-1.0	-8.4
c1ccc(-c2cc(-c3nn4c(-c5ccco5)nnc4s3)c3ccccc3n2)cc1	2.6	4.9	50.8*	37.8	4.0	.
COc1cc(/C=N/NC(=O)c2ccoc2C)cc(OC)c1O	3.6	-7.6	57.1*	-63.1	-4.0	14.0
COC(=O)c1cc(OC)c(OC)cc1NCC(=O)Nc1ccc(C)cc1	4.1	-5.8	16.1	80.5*	-4.0	22.4
CCOC(=O)CCNC(C)C1COc2ccccc2O1 (stereo not drawn)	-0.9	76.2*	43.6	56.1*	3.0	.
CCOc1ccccc1/C=N/Nc1nc2c(N)ncnc2n1[C@H]1O[C@@H](CO)[C@H](O)[C@@H]1O	27.1	-5.5	3.6	-34.2	.	15.5
COc1ccc(C2C(C(=O)Nc3ccc(F)cc3)=C(C)Nc3nc(CCCO)nn32)cc1 (stereo not drawn)	2.2	-5.4	4.7	-19.4	0.0	.
O=C(NCC1OCCCN1S(=O)(=O)c1cc(F)ccc1F)C(=O)NC1CCCCCC1 (stereo not drawn)	14.9	-2.3	2.9	2.8	-1.0	11.3
Oc1ccc(/C=N/NC(=S)Nc2cccnc2)c(O)c1	4.7	1.1	-4.7	-86.7	-9.0	15.3
COc1ccccc1-c1nc(SCC(=O)N(C)c2ccccc2)c2c(=O)n(C)c(=O)n(C)c2n1	10.3	4.8	35.3	57.4*	0.0	12.6
COc1ccc(-c2nc(-n3c(C)c(C(C)=O)c(C(C)=O)c3C)sc2C)cc1	1.0	-9.4	11.9	98.4*	-2.0	.
Cc1cc(=O)oc2cc(OC(=O)c3cncc(Br)c3)ccc12	68.8*	15.9	21.9	17.2	3.0	31.3
COc1ccc(C(=O)/C=C/C(=O)N(CC(=O)NCCC(C)C)Cc2cccs2)c(O)c1	21.1	2.5	66.1*	9.1	-5.0	13.4
CCOC(=O)N1CCN(C(=O)CSc2nc(CC)nc3c2c(=O)n(C)c(=O)n3C)CC1	8.1	3.3	3.1	0.2	.	14.4
COCCNC(=O)CSc1nc2ccc(N3CCOCC3)cc2c(=O)n1CCc1ccccc1	10.1	6.2	16.6	-24.6	0.0	.
NC(=O)COC(=O)c1c2c(nc3ccccc13)CCC2	0.6	3.8	57.3*	-31.4	0.0	2.0
Cc1nc(NC(=O)c2ccccc2)sc1-c1csc(Nc2cccc(Cl)c2)n1	1.2	86.5*	98.3*	94.3*	0.0	.
COC(=O)c1cccc(NC(=O)c2nn(C)c(=O)c3ccccc23)c1	-4.6	-4.1	0.9	-21.2	24.0	.
O=C(N/N=C(\CC(=O)c1cccs1)C(F)(F)F)c1ccncc1	-0.6	31.2	40.4	65.5*	.	1.4
COC(=O)Cc1c(C)c2ccc(O)c(CN3CCCC(C)C3)c2oc1=O (stereo not drawn)	75.3*	.	-4.4	-61.1	-3.0	.
CC(=O)Nc1ccc(NC(=O)COc2ccc([N+](=O)[O-])cc2)cc1	22.0	-4.4	11.8	-1.2	-1.0	-1.8
SMILES	Hck-Nef inh	14-3-3 Bad PPI	Mcl1-Noxa inh	Mcl1-Bid inh	Bim-Mcl-1	Biofilm kill mix
NC(=O)C[n+]1cccc(/C=N/O)c1	10.5	6.5	22.2	-18.7	2.0	5.6
Cn1c(N)c(C(=O)Nc2ccccc2F)sc1=S	-2.4	0.2	1.1	-31.3	.	18.5
COc1cc([N+](=O)[O-])cc(/C=N/NC(=O)c2cc(-c3ccccc3)nc3ccccc23)c1O	-1.6	-15.5	3.6	-159.7	.	10.8
COc1ccccc1CCc1nnc(CCC(=O)NC(C)Cc2cccnc2)o1 (stereo not drawn)	20.7	0.2	9.3	82.9*	0.0	18.6
CCc1nn(C(C)C(=O)Nc2cccc(C)c2C)c(=O)c2cc3occc3n12 (stereo not drawn)	-1.1	-6.7	6.3	-20.1	0.0	.
CCOC(=O)C1=NOC(CNc2ncc(C(F)(F)F)cc2Cl)C1 (stereo not drawn)	2.3	-11.5	7.6	-30.1	0.0	-1.2
Cc1[nH]c2ccccc2c1C(=O)COC(=O)C1CC(=O)N(Cc2ccco2)C1 (stereo not drawn)	3.2	7.8	-2.7	-31.7	-5.0	.
CC(=O)Nc1ccc(S(=O)(=O)NCc2ccc(C(=O)NCc3ccc(Cl)cc3)cc2)cc1	2.9	74.4*	-30.2	18.3	2.0	.
Cc1[nH]n(C(N)=S)c(=O)c1C(c1ccccc1)C(C#N)C#N (stereo not drawn)	0.8	2.0	-21.1	-53.1	-1.0	.
CC(=O)c1c(C)nc(C)nc1NC(=O)Cc1ccccc1	0.6	8.6	-2.2	-2.0	-2.0	.
O=C1/C(=C\c2cccs2)Sc2ccc3ccccc3c21	1.5	37.1	35.5	22.2	-1.0	6.6
CN1C(=O)N(C)C2(c3ccccc3)NC(=O)NC12c1ccccc1 (stereo not drawn)	0.9	-6.5	15.4	-26.7	0.0	.
CC(=O)N1CCC(C(=O)Nc2cc(C)cc(C)c2)CC1	8.2	0.1	-1.0	1.1	.	15.3
Cc1ccc(CNC(=O)c2cc3c(=O)n4ccccc4nc3n(CC3CCCO3)c2=N)cc1 (stereo not drawn)	38.5	8.2	11.7	-3.7	-4.0	.
Nc1c2c(nc3sc4c(c13)CCCC4)CCCCCC2	58.6*	5.9	12.9	-5.0	-3.0	8.5
COc1ccc(NC2c3ncccc3C(=O)N2Cc2ccccc2)c(OC)c1 (stereo not drawn)	8.3	24.8	43.1	64.0*	6.0	.
CCN1C(=O)N(c2cccc3ccccc23)C(C)=CC1(C)C	-0.1	-12.0	17.6	-35.2	-2.0	.
NC(=O)NC(CC(=O)NCCc1ccc(S(N)(=O)=O)cc1)c1ccccc1Cl (stereo not drawn)	11.5	-2.7	-1.3	-13.0	.	11.2
CCOC(=O)c1c(CN2CCCCC2)oc2ccc(OC)cc12	-1.9	35.0	13.8	9.9	-3.0	.
Cc1ccc(C(=O)OCc2ccc3c(c2)OCO3)cc1S(=O)(=O)N1CCCCC1	0.3	5.2	11.9	-7.3	0.0	.
O=C(O)c1cc(N/N=C/c2ccc(N3CCOCC3)s2)ccc1Cl	27.8	5.5	85.9*	-100.2	-2.0	8.0
Cc1cc(C)cc(N2CC(O)=C(c3nc4ccccc4c(=O)[nH]3)C2=N)c1	22.3	76.8*	-39.3	-179.9	-4.0	-6.0
O=C(O)/C=C/c1ccc(O)c(O)c1	-6.2	-5.3	59.7*	-25.4	0.0	8.3
O=C(Nc1cccc(-c2ccc3nncn3n2)c1)c1ccco1	27.4	-6.7	-6.0	-9.3	41.0*	10.3

Screening data (PubChem)
